# Reference: publication PMC3669693 (Journal of neuroimmune pharmacology : the official journal …, 2012)
# pEC50, pIC50: −log10 of the molar value. Where “and” joins values, the source holds several entries; their conditions need not be identical. Identical values can stand only once. Like-named read-outs stand apart in the source and are kept apart here.
# Columns and labels:
# GPR55 [1] = target: T1, GPR55 (Homo sapiens, UniProt Q9Y2T6); assay: β-arrestin assessment of GPR55 activation; format: cell-based; conditions: for maximal inhibition of LPI response / effect of low concentrations on LPI-mediated βarr2-GFP recruitment: agonist 3 μM LPI; for maximal inhibition of LPI response / maximal inhibition of SR141716A response: normalized to agonist response; for recruitment of βarr2-GFP by compound alone: no agonist, AEA 0.1–30 μM
# How it was run: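 U2OS cells stably co-expressing HA-GPR55E and βarr2-GFP were seeded on glass coverslips, kept overnight at 37°C/5% CO2 and assayed in HBSS. Test compound (0.01–30 μM) was pre-incubated 15 min, then co-incubated 40 min RT with 3 μM LPI or 30 μM SR141716A. Fixation: 4% paraformaldehyde, 25 min. Imaging: 488 nm, 40X oil. Fluorescent pit counts were normalized to agonist response (100%), with sigmoidal fits for IC50. Three experiments in duplicate.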
# GPR55 [2] = target: T1, GPR55; assay: GPR55 internalization assay, immunocytochemistry; format: cell-based; conditions: for effect on GPR55 internalization induced by ML184, ML185, ML186: 10 μM pre-incubation, agonist 5 μM of each ML compound; for effect on LPI-induced GPR55 internalization / effect on SR141716A-induced GPR55 internalization / GPR55 receptor localization, compound alone: 10 μM; for effect on LPI-induced GPR55 internalization / effect on SR141716A-induced GPR55 internalization: 15 min pre-incubation; for effect on LPI-induced GPR55 internalization: agonist 3 μM LPI; for effect on SR141716A-induced GPR55 internalization: agonist 30 μM SR141716A; for GPR55 receptor localization, compound alone: no agonist; for GPR55 receptor internalization, compound alone: 40 min, RT
# [3] = tested on: HA-GPR55E/βarr2-GFP U2OS cells; assay: LDH cytotoxicity assay; format: cell-based; conditions: for toxicity to the cells (released LDH): at concentrations employed in this study (10 and 30 μM)
# GPR55 [4] = target: T1, GPR55; conditions: cited from earlier work
# GPR55 [5] = target: T1, GPR55; conditions: read-out: EC50, agonist at GPR55 (βarr2-GFP distribution); previous study; ref Kapur et al. 2009; cited from earlier work
# CB2 = conditions: read-out: agonist potency at CB2; ref Ryberg et al., 2007; cited from earlier work
# CB1 receptor = conditions: ref Porter et al., 2002; cited from earlier work
# CB1 = conditions: read-out: agonist potency at CB1; ref Ryberg et al., 2007; cited from earlier work
# CB2 receptor = conditions: ref Porter et al., 2002; cited from earlier work
# GPR55 [6] = target: T1, GPR55; conditions: read-out: agonist potency at GPR55; ref Ryberg et al., 2007; cited from earlier work
# [7] = 10 μM + 3 μM LPI, % of total LDH activity
# [8] = 10 μM + 30 μM SR141716A, % of total LDH activity
# [9] = 10 μM alone, % of total LDH activity (1% Triton X-100)
# [10] = 30 μM + 3 μM LPI, % of total LDH activity
# [11] = 30 μM + 30 μM SR141716A, % of total LDH activity
# [12] = 30 μM alone, % of total LDH activity (1% Triton X-100)
# T1 sequence (Q9Y2T6 1-292 limits assumed): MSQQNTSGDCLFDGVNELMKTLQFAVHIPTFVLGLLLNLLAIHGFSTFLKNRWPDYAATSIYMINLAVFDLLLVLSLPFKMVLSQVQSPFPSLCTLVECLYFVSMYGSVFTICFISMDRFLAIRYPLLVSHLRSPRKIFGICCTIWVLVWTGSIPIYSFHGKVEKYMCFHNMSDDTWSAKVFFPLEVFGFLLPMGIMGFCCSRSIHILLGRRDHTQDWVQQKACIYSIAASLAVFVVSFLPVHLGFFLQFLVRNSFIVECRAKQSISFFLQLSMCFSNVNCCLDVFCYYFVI
compound,measurement,setting,value
"CCCCC/C=C\C/C=C\C/C=C\C/C=C\CCCC(=O)NCCO [AEA, N-arachidonyl ethanolamine]",pIC50,GPR55 [1],5.23 and 4.92
same,maximal inhibition of LPI response,GPR55 [1],20%
same,maximal inhibition of SR141716A response,GPR55 [1]; agonist 30 μM SR141716A,65%
same,recruitment of βarr2-GFP by compound alone,GPR55 [1],did not result in recruitment of βarr2-GFP
same,effect of low concentrations on LPI-mediated βarr2-GFP recruitment,GPR55 [1]; low concentrations,enhanced the recruitment
same,"effect on GPR55 internalization induced by ML184, ML185, ML186",GPR55 [2],largely attenuated
same,effect on LPI-induced GPR55 internalization,GPR55 [2],markedly decreased receptor internalization
same,effect on SR141716A-induced GPR55 internalization,GPR55 [2],markedly decreased receptor internalization
same,"GPR55 receptor localization, compound alone",GPR55 [2],membrane bound receptors
same,"Cell death, %",[3]; [7],6.12%
same,"Cell death, %",[3]; [8],6.79%
same,"Cell death, %",[3]; [9],5.90%
same,"Cell death, %",[3]; [10],5.86%
same,"Cell death, %",[3]; [11],8.02%
same,"Cell death, %",[3]; [12],5.93%
same,toxicity to the cells (released LDH),[3],neither AEA nor virodhamine are toxic
same,activation of GPR55,"GPR55 [4]; previous findings of the laboratory, ref Kapur et al., 2009",did not activate GPR55
"CCCCCCC(C)(C)c1ccc([C@@H]2C[C@H](O)CC[C@H]2CCCO)c(O)c1 [CP55,940]",type of activity at GPR55,"GPR55 [4]; ref Henstridge et al. 2009, Kapur et al. 2009, Pineiro et al. 2011",antagonist/partial agonist
"Cc1cccc(N2CCN(C(=O)c3cc(S(=O)(=O)N(C)C)ccc3N3CCCC3)CC2)c1C [ML184, 3-[4-(2,3-dimethylphenyl)piperazine-1-carbonyl]-N,N-dimethyl-4-pyrrolidin-1-ylbenzenesulfonamide]","GPR55 receptor internalization, compound alone",GPR55 [2]; 5 μM,resulted in receptor internalization
"COc1ccc(-c2csc(NC(=O)CSc3nnc4c(C)cc5ccccc5n34)n2)cc1 [ML185, N-[4-(4-methoxyphenyl)-1,3-thiazol-2-yl]-2-[(4-methyl-[1,2,4]triazolo[4,3-a]quinolin-1-yl)sulfanyl]acetamide]","GPR55 receptor internalization, compound alone",GPR55 [2]; 5 μM,resulted in receptor internalization
"COc1ccc(S(=O)(=O)N2CCOCC2)cc1NC(=O)c1cc2c(s1)CCCC2 [ML186, N-(2-methoxy-5-morpholin-4-ylsulfonylphenyl)-4,5,6,7-tetrahydro-1-benzothiophene-2-carboxamide]","GPR55 receptor internalization, compound alone",GPR55 [2]; 5 μM,resulted in receptor internalization
"Cc1c(C(=O)NN2CCCCC2)nn(-c2ccc(Cl)cc2Cl)c1-c1ccc(Cl)cc1 [SR141716A, N-(piperidin-1-yl)-5-(4-chlorophenyl)-1-(2,4-dichlorophenyl)-4-methyl-1H-pyrazole-3-carboxamide]","GPR55 receptor internalization, compound alone",GPR55 [2]; 30 μM,loss of membrane staining and the appearance of cytosolic fluorescent aggregates corresponding to internalized receptors
same,"Cell death, %",[3]; [12],7.12%
same,pEC50,GPR55 [5],5.41
"CCCCC/C=C\C/C=C\C/C=C\C/C=C\CCCC(=O)OCCN [virodhamine, O-arachidonoyl ethanolamine]",maximal inhibition of LPI response,GPR55 [1],46%
same,maximal inhibition of SR141716A response,GPR55 [1]; agonist 30 μM SR141716A,68%
same,recruitment of βarr2-GFP by compound alone,GPR55 [1],weak recruitment of βarr2-GFP
same,effect of low concentrations on LPI-mediated βarr2-GFP recruitment,GPR55 [1]; low concentrations,enhanced the recruitment
same,effect of low concentrations on SR141716A-mediated βarr2-GFP recruitment,"GPR55 [1]; low concentrations, agonist 30 μM SR141716A",enhanced the recruitment
same,pEC50,CB2,6.42
same,type of activity at the CB1 receptor,CB1 receptor,partial agonist/antagonist
same,"effect on GPR55 internalization induced by ML184, ML185, ML186",GPR55 [2],largely attenuated
same,effect on LPI-induced GPR55 internalization,GPR55 [2],strikingly decreased receptor internalization
same,effect on SR141716A-induced GPR55 internalization,GPR55 [2],strikingly decreased receptor internalization
same,"GPR55 receptor localization, compound alone",GPR55 [2],receptors were localized to the membrane
same,pEC50,CB1,5.54
same,type of activity at the CB2 receptor,CB2 receptor,full agonist
same,pEC50,GPR55 [6],7.92
same,"Cell death, %",[3]; [7],6.94%
same,"Cell death, %",[3]; [8],6.44%
same,"Cell death, %",[3]; [9],7.27%
same,"Cell death, %",[3]; [10],8.73%
same,"Cell death, %",[3]; [11],6.93%
same,"Cell death, %",[3]; [12],8.08%
same,toxicity to the cells (released LDH),[3],neither AEA nor virodhamine are toxic
lysophosphatidylinositol [LPI],"GPR55 receptor internalization, compound alone",GPR55 [2]; 3 μM,loss of membrane staining and the appearance of cytosolic fluorescent aggregates corresponding to internalized receptors
same,"Cell death, %","[3]; 3 μM alone, % of total LDH activity (1% Triton X-100)",7.08%
same,pEC50,GPR55 [5],5.92
